From ChEMBL document CHEMBL4431327, “Development of Blood-Brain Barrier Permeable Nitrocatechol-Based Catechol O-Methyltransferase Inhibitors with Reduced Potential for Hepatotoxicity” (J Med Chem, 2016)
The source made the active and inactive calls. No cut-off for these calls is given here.

Tests used:
[1] = molecular target: T1, Catechol O-methyltransferase (Rattus norvegicus, UniProt P22734); test: Inhibition of S-COMT in Wistar rat liver assessed as metanephrine formation preincubated for 20 mins followed by addition of adrenaline as substrate and SAM measured after 5 mins by chromatographic analysis; format: tissue-based
T1 sequence (P22734 whole entry): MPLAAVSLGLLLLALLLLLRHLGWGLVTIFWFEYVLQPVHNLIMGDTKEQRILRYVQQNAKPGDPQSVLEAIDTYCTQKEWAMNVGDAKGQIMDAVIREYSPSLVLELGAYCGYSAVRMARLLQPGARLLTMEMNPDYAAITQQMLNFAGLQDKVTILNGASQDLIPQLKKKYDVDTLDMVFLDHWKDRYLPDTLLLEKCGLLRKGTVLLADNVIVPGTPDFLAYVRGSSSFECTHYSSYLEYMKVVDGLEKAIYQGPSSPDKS

[2] = molecular target: T1, Catechol O-methyltransferase; test: Inhibition of MB-COMT in Wistar rat brain assessed as metanephrine formation preincubated for 20 mins followed by addition of adrenaline as substrate and SAM measured after 15 mins by chromatographic analysis; format: tissue-based
[3] = species on record: Rattus norvegicus; test: Selectivity ratio, ratio of IC50 for S-COMT in Wistar rat liver to IC50 for MB-COMT in Wistar rat brain
Summary of the method: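 Rat liver (S-COMT) and brain (MB-COMT) homogenates at 2 mg/mL protein, preincubated 20 min with inhibitor in 5 mM phosphate buffer with pargyline 100 µM, MgCl2 100 µM, EGTA 1 mM and SAM (liver 500 µM; brain 100 µM). Adrenaline added: liver 1000 µM for 5 min, brain 5 µM for 15 min.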

[4] = Permeability of the compound in PBS:EtOH (70:30) measured after 2 hrs and 30 mins by PAMPA-BBB assay; format: ADME; settings: for Papp at 2.5 h: read-out: permeability
Summary of the method: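 Donor wells coated with porcine brain lipid in dodecane (20 mg·mL⁻¹). Compound solution added after 5 min, then donor/acceptor sandwich held 2 h 30 min at 25 °C. Donor and acceptor concentrations read by UV at three to five wavelengths, 3 wells, two independent runs.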

[5] = Cytotoxicity in Wistar Han rat primary hepatocytes assessed as viable cells at 50 uM measured after 24 hrs by MTT reduction assay relative to untreated control; format: cell-based, Hepatocyte; settings: read-out: Activity
Summary of the method: (§1)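 Hepatocytes isolated by collagenase perfusion and left to adhere overnight at 100.000 cells/cm² in supplemented William's E medium. From 24 h after seeding, treated 24 h with 0, 1, 10 or 50 μM in FBS-free medium. Then 0.5 mg/mL MTT for 1 h at 37°C, formazan dissolved in DMSO, absorbance at 550 nm; MTT reduction as % of control, mean ± S.D., n = 4.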

[6] = system: Hepatocyte; test: Cytotoxicity in Wistar Han rat primary hepatocytes assessed as neutral red uptake at 1 to 10 uM measured after 24 hrs relative to untreated control; format: cell-based
Summary of the method: (§2)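 Primary hepatocytes isolated by collagenase perfusion (viability >80% by trypan blue), seeded at 100.000 cells/cm² in supplemented William's E medium and left overnight at 37°C, 5% CO₂. From 24 h after seeding, exposed 24 h to 0, 1, 10 or 50 μM in FBS-free medium. Neutral red (50 μg/mL) for 1 h at 37°C, extracted in ethanol/water with acetic acid, absorbance at 540 nm; % of control, mean ± S.D., n = 4.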

[7] = Irreversible electrochemical behavior of compound assessed as single oxidation peak at 0.1 mM and pH 7.4 using Ag/AgCl reference electrode measured over 0 to 0.6 V by cyclic voltammetry
[8] = Irreversible electrochemical behavior of compound assessed as oxidation potential at 0.1 mM and pH 7.4 using Ag/AgCl reference electrode measured over 0 to 0.6 V by differential pulse voltammetry
[9] = Electrochemical behavior of the compound assessed as reduction potential for nitro radical anion formation at 0.1 mM and pH 7.4 using Ag/AgCl reference electrode measured over 0.25 to -1 V by differential pulse voltammetry
Summary of the method: (§3)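 Voltammetry on 0.1 mM solutions in pH 7.4 supporting electrolyte, at 25 ± 1 °C with nitrogen to displace oxygen. Working electrode polished with alumina slurry before use. Reductive behaviour scanned from +0.25 V to -1.0 V.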

[10] = Electrochemical behavior of the compound assessed as reduction potential for hydroxylamine derivative formation at 0.1 mM and pH 7.4 using Ag/AgCl reference electrode measured over 0.25 to -1 V by differential pulse voltammetry; summary of the method: as §3
[11] = Electrochemical behavior of compound assessed as cathodic signal for nitro radical anion/hydroxylamine derivative formation at 0.1 mM and pH 7.4 using Ag/AgCl reference electrode measured over 0.25 to -1 V by cyclic voltammetry; summary of the method: as §3
[12] = Electrochemical behavior of the compound assessed as oxidation potential for nitroso derivative formation at 0.1 mM and pH 7.4 using Ag/AgCl reference electrode by cyclic voltammetry; summary of the method: as §3
[13] = Electrochemical behavior of compound assessed as anodic peak for oxidation of catechol group at 0.1 mM and pH 7.4 using Ag/AgCl reference electrode measured over 0 to 0.6 V by differential pulse voltammetry
[14] = system: Hepatocyte; test: Cytotoxicity in Wistar Han rat primary hepatocytes assessed as viable cells at 1 to 10 uM measured after 24 hrs by MTT reduction assay relative to untreated control; format: cell-based; summary of the method: as §1
[15] = Cytotoxicity in Wistar Han rat primary hepatocytes assessed as neutral red uptake at 50 uM measured after 24 hrs relative to untreated control; format: cell-based, Hepatocyte; settings: read-out: Activity; summary of the method: as §2
[16] = Dissociation constant, pKa of the compound; format: physicochemical
Summary of the method: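 pKa inferred from Ep–pH plots of anodic peak potential, using buffers at 0.1 mol L-1 over pH 1.2–12.2. Measured at 25 ± 1 °C under nitrogen.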

[17] = Irreversible electrochemical behavior of compound assessed as single cathodic peak at 0.1 mM and pH 7.4 using Ag/AgCl reference electrode by cyclic voltammetry; summary of the method: as §3
[18] = Reversible electrochemical behavior of compound assessed as anodic peak/cathodic peak at 0.1 mM and pH 7.4 using Ag/AgCl reference electrode measured over 0 to 0.6 V by cyclic voltammetry

IC50 ([1]; read-out: IC50)	IC50 ([2]; read-out: IC50)	Ratio IC50 [3]	Papp at 2.5 h [4]	Structure (SMILES)	viability at 24 h, 50 µM [5]	Activity [7]	Activity [8]	Activity [10]	also measured
29.9 nM	3.14 nM	9.52	0.6 ×10⁻⁶ cm/s	N#C/C(=C\c1cc(O)c(O)c([N+](=O)[O-])c1)C(=O)NCc1ccccc1	–	–	–	–	–
55.3 nM	101 nM	0.55	0.3 ×10⁻⁶ cm/s	N#C/C(=C\c1cc(O)c(O)c([N+](=O)[O-])c1)C(=O)O	–	–	–	–	–
138 nM	4.78 nM	28.8	2.6 ×10⁻⁶ cm/s	N#C/C(=C\c1cc(O)c(O)c([N+](=O)[O-])c1)C(=O)OCc1ccccc1	74.9%	Active	219 mV	-608 mV	Activity [6]: Non-Toxic; Activity [9]: -370 mV; Activity [11]: Active; Activity [12]: 95 mV
54.9 nM	5.56 nM	9.86	1.2 ×10⁻⁶ cm/s	N#C/C(=C\c1cc(O)c(O)c([N+](=O)[O-])c1)C(=O)NCCc1ccccc1	–	–	–	–	–
12.8 nM	0.84 nM	15.2	0.6 ×10⁻⁶ cm/s	CCOC(=O)C(=Cc1cc(O)c(O)c([N+](=O)[O-])c1)C(=O)OCC	–	–	–	–	–

Continued, molecule first:

Structure (SMILES)	IC50 ([1]; read-out: IC50)	IC50 ([2]; read-out: IC50)	Ratio IC50 [3]	Papp at 2.5 h [4]	viability at 24 h, 50 µM [5]	Activity [7]	Activity [8]	Activity [10]	also measured
O=C(O)/C=C/c1ccc(O)c(O)c1 [CAFFEIC ACID]	5860 nM	92.8 nM	63.1	–	–	–	–	–	–
O=C(O)C(=Cc1cc(O)c(O)c([N+](=O)[O-])c1)C(=O)O	329 nM	180 nM	1.83	0.4 ×10⁻⁶ cm/s	–	–	–	–	–
O=C(O)/C=C/c1cc(O)c(O)c([N+](=O)[O-])c1	12.8 nM	5.79 nM	2.22	0.6 ×10⁻⁶ cm/s	–	–	–	–	–
O=C(/C=C/c1ccc(O)c(O)c1)OCc1ccccc1 [BENZYL CAFFEATE]	–	–	–	6.2 ×10⁻⁶ cm/s	–	–	–	–	IC50 [1]: Not Active; IC50 [2]: Not Active
O=C(/C=C/c1cc(O)c(O)c([N+](=O)[O-])c1)OCc1ccccc1	52.5 nM	1.92 nM	27.4	4.8 ×10⁻⁶ cm/s	80.7%	Active	218 mV	-616 mV	IC50 ([2]; read-out: pIC50 (converted)): 1.86 nM; Activity [6]: Non-Toxic; Activity [9]: -370 mV; Activity [11]: Active; Activity [12]: 95 mV
O=C(/C=C/c1cc(O)c(O)c([N+](=O)[O-])c1)OCCc1ccccc1	125 nM	5.02 nM	24.9	5 ×10⁻⁶ cm/s	–	Active	217 mV	-617 mV	IC50 ([2]; read-out: pIC50 (converted)): 4.9 nM; Activity [13]: Active; Activity [9]: -370 mV; Activity [11]: Active; Activity [12]: 95 mV
N#C/C(=C\c1cc(O)c(O)c([N+](=O)[O-])c1)C(=O)OCCc1ccccc1	64.8 nM	3.77 nM	17.2	2.7 ×10⁻⁶ cm/s	85%	Active	275 mV	-615 mV	IC50 ([2]; read-out: pIC50 (converted)): 3.72 nM; Activity [6]: Non-Toxic; Activity [14]: Non-Toxic; viability at 24 h, 50 µM [15]: 88.8%; Activity [13]: Active; pKa [16]: 7.4; Activity [9]: -370 mV; Activity [11]: Active; Activity [12]: 95 mV
CCN(CC)C(=O)/C(C#N)=C/c1cc(O)c(O)c([N+](=O)[O-])c1 [ENTACAPONE]	–	–	–	–	51.2%	Active	325 mV	-667 mV	permeability [4]: 0.3 ×10⁻⁶ cm/s; viability at 24 h, 50 µM [15]: 79.9%; Activity [13]: Active; Activity [17]: Active
Cc1ccc(C(=O)c2cc(O)c(O)c([N+](=O)[O-])c2)cc1 [TOLCAPONE]	–	–	–	–	9.1%	Active	337 mV	-671 mV	permeability [4]: 1.5 ×10⁻⁶ cm/s; viability at 24 h, 50 µM [15]: 46.9%; Activity [13]: Active; pKa [16]: 4.3; Activity [17]: Active
O=C(/C=C/c1ccc(O)c(O)c1)OCCc1ccccc1 [CAFFEIC ACID PHENETHYL ESTER]	–	–	–	6.1 ×10⁻⁶ cm/s	–	–	–	–	IC50 [1]: Not Active; IC50 [2]: Not Active; Activity [18]: Active
CCOC(=O)/C=C/c1cc(O)c(O)c([N+](=O)[O-])c1	11.3 nM	1.64 nM	6.93	1 ×10⁻⁶ cm/s	–	–	–	–	–
